Data taken from publication PMC9876410 (Acta Pharmacologica Sinica, 2023).
“Also recorded” adds a separate entry of the source.

Tests used:
L02 [1] = format: cell-based, human
C57BL/6 adult mice [2] = experiment: AAI-induced acute renal injury model in adult mice; format: in vivo
Outline: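 Male C57BL/6 mice aged 8 weeks received AAI 5 mg/kg i.p. for three consecutive days, with NaHCO₃ as the vehicle control. SFII 30 or 60 mg/kg was given by oral gavage 12 h before AAI and at each injection. Mice were killed 3 days after the first AAI dose. Blood creatinine was measured. Kidney sections were stained with Sirius red (37 °C, 30 min), and the stained fibrotic area was calculated.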

[3] = system: liver of adult and infant mice; experiment: DNA damage in liver of adult and infant mice; format: in vivo; details: AAI 20 mg/kg, 24 h
Outline: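 Adult mice and 14-day-old infant mice were injected with PBS (negative control), diethylnitrosamine (positive control) or AAI 20 mg/kg, and killed after 24 h. Liver protein was extracted in lysis buffer and quantified by BCA. Proteins were separated by SDS-PAGE, transferred to nitrocellulose and imaged on an infrared scanner for DNA-damage markers.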

L02 [4] = experiment: Cell proliferation assay; format: cell-based, human
Outline: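 CCK-8 proliferation in L02 cells (DMEM, 10% FBS, 37 °C, 5% CO₂). Cells were plated overnight in 96-well plates, then given AAI (dissolved in 1% NaHCO₃) and/or SFII (dissolved in DMSO). At 0, 24 and 48 h, medium was swapped for CCK-8 reagent, incubated 2 h at 37 °C, and absorbance was read at 450 nm.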

HK-2 [5] = experiment: Cell proliferation assay; format: cell-based, human
Outline: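 HK-2 cells were kept in DMEM/F12 with 10% FBS and 1% antibiotic-antimycotic at 37 °C, 5% CO₂. They were seeded in 96-well plates overnight, then treated with AAI (in 1% NaHCO₃) and SFII (in DMSO) for 48 h. Medium was replaced with CCK-8 reagent for 2 h at 37 °C, and absorbance was read at 450 nm.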

C57BL/6 adult mice [6] = experiment: AAI-induced renal fibrosis model in adult mice; format: in vivo
Outline: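 Renal fibrosis model in 8-week-old male C57BL/6 mice. A single AAI injection (10 mg/kg i.p.) was given; controls received NaHCO₃. SFII (30 or 60 mg/kg) was gavaged 12 h before AAI and then daily for 3 days; AAI-only mice received olive oil by the same schedule. Animals were killed 14 days after AAI, with body weight monitored.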

HK-2 [7] = format: cell-based, human
L02 [8] = experiment: ALT and AST in culture medium of L02; format: cell-based, human; details: AAI (20 or 50 μM) with SFII (5 or 10 μM), 24 h, vs AAI alone
Outline: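 L02 cells were grown in DMEM with 10% FBS and 1% antibiotic-antimycotic at 37 °C, 5% CO₂. Cells were exposed to AAI (20 or 50 μM) with or without SFII (5 or 10 μM) for 24 h. Culture medium was then collected, and ALT and AST were measured with clinical aminotransferase test kits.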

NQO1 [9] = target: NQO1 (Mus musculus, UniProt Q64669); experiment: NQO1 activity in kidney and liver tissues of mice; format: in vivo; details: adult mice, SFII 30, 60 mg/kg orally, 2.5 h
Outline: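 NQO1 activity in mouse kidney and liver samples was measured with a commercial NQO1 activity assay kit. Sample and reaction buffer were mixed in 96-well plates, and absorbance was read at 440 nm.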

NQO1 [10] = target: T1, NQO1 (Homo sapiens, UniProt P15559); experiment: Surface plasmon resonance; format: binding
L02 [11] = experiment: Flow cytometry analysis of apoptosis in L02; format: cell-based, human
Outline: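 L02 cells were plated in 6-well plates overnight, then treated with AAI (20 or 50 μM) with or without SFII (5 or 10 μM) for 24 h. Cells were trypsinised, spun at 1000 rpm for 3 min, washed in PBS, and stained with Annexin V-FITC or -APC plus PI for 20 min at room temperature in the dark. Flow cytometry counted Annexin V⁺/PI⁺ and Annexin V⁺/PI⁻ cells as apoptotic.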

NQO1 [12] = target: T1, NQO1; experiment: NQO1 enzyme activity test; format: biochemical
L02 [13] = experiment: qRT-PCR of apoptotic-related genes in L02; format: cell-based, human; details: AAI (20 or 50 μM) with SFII, 24 h
NQO1 [14] = target: T1, NQO1; experiment: NQO1 activity assay in HK-2 cells; format: cell-based; details: HK-2, 5 μM, 8 h, vs control group
Outline: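 HK-2 cells (DMEM/F12, 10% FBS, 37 °C, 5% CO₂) were treated with test compound at 5 μM for 8 h before protein extraction. NQO1 activity was measured with a commercial NQO1 activity kit, reading absorbance at 440 nm on a microplate reader.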

HK-2 [15] = experiment: Flow cytometry analysis of apoptosis in HK-2; format: cell-based, human; details: AAI with SFII (10 or 20 μM), 24 h
NQO1 [16] = target: T1, NQO1; experiment: Comprehensive 2D NQO1 biochromatography retention; format: binding; details: 2D NQO1 column/C18 column/TOFMS
Blood coagulation assay = format: in vivo; details: C57BL/6 adult mice, 6 mg/kg orally, 24 h
Outline: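 Adult C57BL/6 mice (4 per group) received test compound orally at 6 mg/kg and were killed 24 h later. Blood was analysed for activated partial thromboplastin time, prothrombin time and thrombin time.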

HK-2 [17] = experiment: qRT-PCR of apoptosis-related genes in HK-2; format: cell-based, human; details: AAI with SFII, 24 h
Outline: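 HK-2 cells (DMEM/F12, 10% FBS, 1% antibiotic-antimycotic, 37 °C, 5% CO₂) were treated with AAI, SFII, or both for 24 h. Expression of apoptosis-related genes was then measured by qRT-PCR.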

infant mice [18] = experiment: AAI-induced liver cancer model in infant mice; format: in vivo
infant mice [19] = experiment: Infant mice acute injury model; format: in vivo
Outline: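 Male infant mice on postnatal day 14 were injected with NaHCO₃ or AAI. SFII 10 mg/kg was given 12 h before AAI; control groups were pretreated with olive oil 12 h before injection. Mice were killed 24 h after AAI. Liver and kidney were analysed by Western blot. For TUNEL, sections were quenched with 0.3% H₂O₂ (30 min, room temperature), incubated with TUNEL mix for 2 h at 37 °C in the dark, then streptavidin-HRP for 30 min at 37 °C. Apoptotic cell percentage was calculated.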

NQO1 [20] = target: T1, NQO1; experiment: NQO1 activity assay in L02 cells; format: cell-based; details: 8 h
Outline: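 An NQO1-knockdown L02 line was made by infecting cells at 50% density with concentrated shNQO1 or shNC lentivirus plus polybrene for 10 h, then selecting with puromycin (2 μg/mL) for 48 h. Knockdown was verified by qRT-PCR and Western blot. NQO1 activity was measured with a commercial kit, reading absorbance at 440 nm.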

[21] = adult mice renal fibrosis model

T1 sequence (P15559 whole entry): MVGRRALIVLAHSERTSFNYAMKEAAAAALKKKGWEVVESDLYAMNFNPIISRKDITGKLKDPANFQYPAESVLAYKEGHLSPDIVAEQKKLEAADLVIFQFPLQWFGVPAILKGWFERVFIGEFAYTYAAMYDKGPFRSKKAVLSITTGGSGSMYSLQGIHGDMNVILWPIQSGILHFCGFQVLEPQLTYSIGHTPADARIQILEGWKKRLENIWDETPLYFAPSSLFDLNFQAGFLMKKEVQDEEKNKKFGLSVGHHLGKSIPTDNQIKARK
Chain of NQO1 (Mus musculus, UniProt Q64669) (Q64669 2-274 limits assumed): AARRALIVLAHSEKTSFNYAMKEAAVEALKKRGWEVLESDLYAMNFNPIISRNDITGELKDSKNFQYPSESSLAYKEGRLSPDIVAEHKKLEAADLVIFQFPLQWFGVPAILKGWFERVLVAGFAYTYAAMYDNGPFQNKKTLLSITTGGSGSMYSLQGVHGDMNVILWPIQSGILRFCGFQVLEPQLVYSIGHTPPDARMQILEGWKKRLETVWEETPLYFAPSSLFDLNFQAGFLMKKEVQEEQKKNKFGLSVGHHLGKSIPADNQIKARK

COc1cccc2c1cc([N+](=O)[O-])c1c(C(=O)O)cc3c(c12)OCO3 [AAI, Aristolochic acid I, reference compound]
γ-H2AX expression (DNA damage) in L02 (L02 [1]; AAI 20 μM): considerable increase | elevation of blood CRE, fold change (C57BL/6 adult mice [2]; adult mice, AAI 5 mg/kg i.p. for 3 days, AAI alone): over 1.5 | DNA damage in the liver of adult mice [3]: scarcely caused DNA damage | γ-H2AX in the liver of infant mice ([3]; age 14 days): upregulation of γ-H2AX | anti-proliferative effect in L02 (L02 [4]; AAI 0, 5, 10, 20, 50, or 100 μM, 48 h): gradually intensified | AAI-induced proliferation inhibition in HK-2 (HK-2 [5]; different doses of AAI, compared with L02): better tolerance | body weight, AAI (C57BL/6 adult mice [6]; [21]): intensive weight loss | expression of γ-H2AX in HK-2 (HK-2 [7]; AAI dose gradient, particularly at 100 μM): increase

COc1cccc(O)c1-c1cc(=O)c2c(O)c(OC)c(OC)c(OC)c2o1 [SFII, skullcapflavone II]
ALT level in culture supernatant of L02 (L02 [8]): decreased | AST level in culture supernatant of L02 (L02 [8]): decreased | NQO1 enzyme activity in kidney and liver in vivo (NQO1 [9]): good inhibitory effect | expression of P53, cleaved caspase-3, cleaved-PARP-1 and γ-H2AX in L02 (L02 [1]; AAI (20 or 50 μM) with SFII, 24 h): efficaciously decrease | Kd (NQO1 [10]): 4200 nM | percentage of apoptotic cells in L02 (L02 [11]; AAI (20 μM, 50 μM) with SFII (5 or 10 μM), 24 h, vs AAI alone): significantly decreased | apoptosis of L02, SFII alone (L02 [11]; SFII treatment alone): did not affect | IC50 (NQO1 [12]): 2870 nM | mRNA levels of BAX, NOXA, PUMA, and BAK in L02 (L02 [13]): significantly downregulate | inhibition of NQO1 activity in HK-2 (NQO1 [14]): more efficient NQO1 inhibitory effect | percentage of apoptotic cells in HK-2 (HK-2 [15]): reduced the percentage of apoptotic cells in HK-2 in a dose-dependent manner | retention on NQO1 biochromatography (NQO1 [16]): retention behaviors | expressions of γ-H2AX, P53, cleaved-caspase-3, and cleaved-PARP-1 protein in kidney (C57BL/6 adult mice [2]; SFII 30 or 60 mg/kg oral + AAI 5 mg/kg): downregulated | blood CRE (C57BL/6 adult mice [2]; SFII 30 or 60 mg/kg oral + AAI 5 mg/kg, 3 days, vs AAI alone): significantly declined | fibrosis area of kidney (Sirius red staining) (C57BL/6 adult mice [2]; SFII 30 or 60 mg/kg oral + AAI 5 mg/kg, vs AAI alone, dose-dependent): significantly limited | activated partial thromboplastin time (APTT) (Blood coagulation assay; 6 mg/kg): not significantly altered; also recorded: barely prolonged | prothrombin time (PT) (Blood coagulation assay; 6 mg/kg): not significantly altered; also recorded: barely prolonged | thrombin time (TT) (Blood coagulation assay; 6 mg/kg): not significantly altered; also recorded: barely prolonged | expression of apoptosis-related genes BAX, NOXA, PUMA, and BAK in HK-2 (HK-2 [17]): downregulated | number of tumors per liver (infant mice [18]; SFII 10, 30 or 60 mg/kg gavage 12 h before AAI 20 mg/kg, 16 weeks, dose-independently): significant decrease | kidney fibrosis (infant mice [18]; SFII pretreated, 16 weeks after AAI administration): notably relieved | expression of DNA damage and apoptosis-related proteins in liver and kidney (infant mice [19]; SFII 10 mg/kg 12 h before AAI 20 mg/kg, 24 h): significantly decreased | cell apoptosis and interstitial fibrosis in kidney (infant mice [19]; SFII 10 mg/kg pre-treated + AAI 20 mg/kg): reduced cell apoptosis as well as interstitial fibrosis | proportion of apoptotic cells in the liver (infant mice [19]; SFII 10 mg/kg pre-treated, vs AAI alone): decreased | inhibitory effect of AAI on cell proliferation in L02 (L02 [4]; AAI 20 μM + SFII 5 or 10 μM, 48 h, vs AAI alone): significantly relieved | cell proliferation of L02, SFII alone (L02 [4]; SFII alone): barely affected | AAI-induced inhibition of cell proliferation in HK-2 (HK-2 [5]; AAI 100 μM with SFII, 48 h): partially alleviated | inhibitory capability to NQO1 activity in L02 (NQO1 [20]; L02, 5 μM): significantly higher than oroxylin A | NQO1 activity of shNQO1-L02 (NQO1 [20]; NQO1 knockdown L02, SFII 5 μM): further reduced | renal histology (H&E and Sirius red staining) (C57BL/6 adult mice [6]; SFII 30 or 60 mg/kg gavage + single AAI 10 mg/kg i.p., day 14): effectively relieved renal tubular atrophy and interstitial fibrosis | body weight, mice pretreated with SFII (C57BL/6 adult mice [6]; [21]): no significant change | expression of γ-H2AX and downstream pro-apoptotic signaling in HK-2 (HK-2 [7]; AAI with SFII, 24 h): significantly decrease

C[C@@H]1C[C@H]2[C@@H]3CCC4=CC(=O)C=C[C@]4(C)[C@@]3(F)[C@@H](O)C[C@]2(C)[C@@]1(O)C(=O)CO [dexamethasone, reference compound]
retention on NQO1 biochromatography (NQO1 [16]): no retention

O=c1oc2ccccc2c(O)c1Cc1c(O)c2ccccc2oc1=O [dicoumarol, reference compound]
activated partial thromboplastin time (APTT) (Blood coagulation assay): significantly elevate | prothrombin time (PT) (Blood coagulation assay): significantly elevate | thrombin time (TT) (Blood coagulation assay): significantly elevate

COc1c(O)cc2oc(-c3ccccc3)cc(=O)c2c1O [oroxylin A]
Kd (NQO1 [10]): 873 nM | IC50 (NQO1 [12]): 930 nM | inhibition of NQO1 activity in HK-2 (NQO1 [14]): did not notably inhibit | retention on NQO1 biochromatography (NQO1 [16]): retention behaviors | activated partial thromboplastin time (APTT) (Blood coagulation assay): not significantly altered | prothrombin time (PT) (Blood coagulation assay): not significantly altered | thrombin time (TT) (Blood coagulation assay): not significantly altered

COc1cc(O)c2c(=O)cc(-c3ccccc3)oc2c1 [tectochrysin]
retention on NQO1 biochromatography (NQO1 [16]): retention behaviors

COc1c(O)cc(O)c2c(=O)cc(-c3ccccc3)oc12 [wogonin]
IC50 (NQO1 [12]): 10100 nM | retention on NQO1 biochromatography (NQO1 [16]): retention behaviors
